Measurements taken from ChEMBL document CHEMBL2146388, “Sinularosides A and B, bioactive 9,11-secosteroidal glycosides from the South China Sea soft coral Sinularia humilis Ofwegen” (J Nat Prod, 2012).
The source made the active and inactive calls. The rule behind the calls is not given here.

Tests used:
[1] = system: HepG2; experiment: Cytotoxicity against human HepG2 cells by MTT assay; format: functional, cell-based
Method in brief: (§1)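 Growth inhibition is read colorimetrically by a modified MTT method on HepG2 or Caco-2 cells. Adriamycin is the positive control. IC50 is reported.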

[2] = system: Caco-2; experiment: Cytotoxicity against human Caco2 cells by MTT assay; format: functional, cell-based; method in brief: as §1
[3] = system: Microbotryum violaceum; experiment: Antifungal activity against Microbotryum violaceum assessed as zone of inhibition at 0.05 mg by agar diffusion method; format: functional; settings: read-out: IZ
Method in brief: (§2)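 Fungi are grown on MPY medium. A 9 mm sterile filter disk is loaded with 0.05 mg of compound (50 μL of a 1.0 mg/mL acetone solution), laid on the agar, and then sprayed with a fungal suspension. The inhibition zone is scored, with an acetone control.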

[4] = system: Zymoseptoria tritici; experiment: Antifungal activity against Septoria tritici assessed as zone of inhibition at 0.05 mg by agar diffusion method; format: functional; settings: read-out: IZ; method in brief: as §2
[5] = system: Priestia megaterium; experiment: Antibacterial activity against Bacillus megaterium assessed as zone of inhibition at 0.05 mg by agar diffusion method; format: functional; settings: read-out: IZ
Method in brief: (§3)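 Compound is dissolved in acetone at 1.0 mg/mL, and 0.05 mg is applied to a sterile 9 mm filter disk. The disk is placed on NB agar and sprayed with a bacterial suspension. Read-out is the inhibition zone around the disk. Acetone serves as the solvent control.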

[6] = system: Escherichia coli; experiment: Antibacterial activity against Escherichia coli assessed as zone of inhibition at 0.05 mg by agar diffusion method; format: functional; settings: read-out: IZ; method in brief: as §3
[7] = system: [Chlorella] fusca; experiment: Antimicrobial activity against Chlorella fusca assessed as zone of inhibition at 0.05 mg by agar diffusion method; format: functional; settings: Scenedesmus fuscus; read-out: IZ
Method in brief: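 The microalga Chlorella fusca is tested on CP medium. A sterile 9 mm paper disk carries 0.05 mg of compound from a 1.0 mg/mL acetone solution and is placed on the agar, which is then sprayed with the algal suspension. The zone of growth inhibition is recorded, with acetone as control.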

| SMILES | IC50 [1] | IC50 [2] | zone of inhibition at 50 µg/disc [3] | zone of inhibition at 50 µg/disc [4] | zone of inhibition at 50 µg/disc [5] | zone of inhibition at 50 µg/disc [6] | zone of inhibition at 50 µg/disc [7] | growth inhibition (GI) [1] | growth inhibition (GI) [2] |
| --- | --- | --- | --- | --- | --- | --- | --- | --- | --- |
| COc1cccc2c1C(=O)c1c(O)c3c(c(O)c1C2=O)C[C@@](O)(C(=O)CO)C[C@@H]3O[C@H]1C[C@H](N)[C@H](O)[C@H](C)O1 [DOXORUBICIN] | 2.7 µM | 2.7 µM | – | – | – | – | – | – | – |
| CC(=O)N1CCN(c2ccc(OCC3COC(Cn4ccnc4)(c4ccc(Cl)cc4Cl)O3)cc2)CC1 (configuration not stated) [KETOCONAZOLE] | – | – | 15 mm | 14 mm | – | – | – | – | – |
| CC1(C)S[C@@H]2[C@H](NC(=O)Cc3ccccc3)C(=O)N2[C@H]1C(=O)O [PENICILLIN G] | – | – | – | – | 28 mm | 20 mm | – | – | – |
| C=C(CC[C@@H](C)[C@H]1CC[C@@H]([C@@H]2CC=C3C[C@@H](O[C@@H]4O[C@@H](C)[C@@H](O)[C@@H](O)[C@@H]4O)CC[C@]3(C)C2=O)[C@]1(C)CCO)C(C)C [SINULAROSIDE A] | – | – | 17 mm | 14 mm | 30 mm | 0 mm | 12 mm | inactive | inactive |
| C=C(CC[C@@H](C)[C@H]1CC[C@@H]([C@@H]2CC=C3C[C@@H](O[C@@H]4O[C@@H](C)[C@@H](OC(C)=O)[C@@H](O)[C@@H]4O)CC[C@]3(C)C2=O)[C@]1(C)CCO)C(C)C [SINULAROSIDE B] | – | – | 17 mm | 15 mm | 30 mm | 0 mm | 14 mm | inactive | inactive |
| CN[C@@H]1[C@H](O[C@H]2[C@H](O[C@H]3[C@H](O)[C@@H](O)[C@H](N=C(N)N)[C@@H](O)[C@@H]3N=C(N)N)O[C@@H](C)[C@]2(O)C=O)O[C@@H](CO)[C@H](O)[C@H]1O [STREPTOMYCIN] | – | – | – | – | 30 mm | 25 mm | – | – | – |
